Activity calls are given as the source filed them. No cut-off for these calls is given here.
What was measured:
HepG2 [1] = test: Induction of apoptosis in human HepG2 cells assessed as necrotic cells at 5 nM incubated for 12 hrs by Annexin V-PE and 7-AAD staining based flow cytometry (reference value: 0.55 %); assay type: functional
Procedure, shortened: (§1)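 HepG2 cells seeded at 3 × 10⁵ cells/well, adhered overnight, exposed at 5, 10 or 20 nM for 12 or 24 h. Harvested into Annexin V binding buffer and stained with annexin V-PE and 7-AAD for 15 min at room temperature in the dark, then analysed by flow cytometry. Gates: live (−/−), early apoptotic (+/−), late apoptotic (+/+), necrotic (−/+).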

HepG2 [2] = test: Induction of apoptosis in human HepG2 cells assessed as early apoptotic cells at 5 nM incubated for 24 hrs by Annexin V-PE and 7-AAD staining based flow cytometry (reference value: 4.16 %); assay type: functional; procedure, shortened: as §1
HepG2 [3] = test: Induction of apoptosis in human HepG2 cells assessed as increase in Bax expression incubated for 24 hrs by Western blot analysis; assay type: functional, cell-based; details: dose nM 2.5-20, time 24.0 hrs
Procedure, shortened: (§2)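 Lysates (20 μg protein) separated by 10% PAGE and blotted to PVDF. Probed for Bax, Bcl-2, cleaved caspase-3 and cleaved PARP, detected by ECL and quantified by densitometry.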

HepG2 [4] = test: Induction of cell cycle arrest in human HepG2 cells assessed as accumulation in G1 phase at 5 nM incubated for 24 hrs by propidium iodide staining based flow cytometry (reference value: 60.76%); assay type: functional
[5] = biological target: Tubulin beta (Homo sapiens) (UniProt P68371+Q9H4B7+Q13509+P04350+Q3ZCM7+P07437+Q13885+Q9BVA1+Q9BUF5+A6NNZ2); test: Inhibition of N,N'-Ethylenebis(iodoacetamide) binding to beta-tubulin in human HepG2 cells assessed as reduction in EBI/beta-tubulin adduct formation preincubated for 2 hrs followed by EBI addition and measured after 1.5 hrs by Western blot analysis; assay type: cell-based; details: dose microM 0.2-25, time 3.5 hrs
Procedure, shortened: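 HepG2 seeded 5 × 10⁵ cells/well, adhered overnight. […] Lysate protein (20 μg) run on 10% polyacrylamide gel on ice and transferred to PVDF. Probed with anti-β-tubulin 16 h at 4 °C, then HRP secondary. Chemiluminescence detection.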

HepG2 [6] = test: Induction of apoptosis in human HepG2 cells assessed as PARP cleavage at 2.5 to 20 nM incubated for 24 hrs by western blot analysis; assay type: functional, cell-based; details: dose nM 2.5-20, time 24.0 hrs; procedure, shortened: as §2
HepG2 [7] = test: Induction of cell cycle arrest in human HepG2 cells assessed as accumulation in G2/M phase incubated for 24 hrs by propidium iodide staining based flow cytometry; assay type: functional; details: dose nM 5-20, time 24.0 hrs
HepG2 [8] = test: Induction of apoptosis in human HepG2 cells assessed as necrotic cells at 10 nM incubated for 24 hrs by Annexin V-PE and 7-AAD staining based flow cytometry (reference value: 0.34 %); assay type: functional; procedure, shortened: as §1
HepG2 [9] = test: Induction of apoptosis in human HepG2 cells assessed as late apoptotic cells at 20 nM incubated for 12 hrs by Annexin V-PE and 7-AAD staining based flow cytometry (reference value: 2.79%); assay type: functional; procedure, shortened: as §1
HepG2 [10] = test: Induction of cell cycle arrest in human HepG2 cells assessed as accumulation in S phase at 20 nM incubated for 24 hrs by propidium iodide staining based flow cytometry (reference value: 26.65%); assay type: functional
HCT-116 = test: Antiproliferation activity against human HCT116 cells assessed as cell growth inhibition measured after 72 hrs by MTT assay; assay type: functional
Procedure, shortened: (§3)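 Cells grown in RPMI-1640 with 10% FBS at 37 °C, 5% CO2, seeded at 4−7 × 10³ cells/well and left to adhere overnight. Exposed to a range of concentrations for 72 h, then MTT (2.5 mg/mL stock) added for 4 h. Formazan dissolved in DMSO and absorbance read at 570 nm. GI50 taken as the concentration giving 50% growth inhibition, reported as mean ± SD of at least three independent experiments.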

[11] = Lipophilicity, log P of the compound in DMSO and n-octanol at pH 7.4 incubated for 10 hrs under stirred condition by HPLC analysis; assay type: physicochemical; details: n-octanol / aqueous phase pH 7.4, pH 7.4
Procedure, shortened: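 Partition between n-octanol and water: mixture stirred at room temperature for 10 h, then left at 4 °C overnight. Each phase analysed separately by HPLC on a C18 column. Log P taken from the ratio of peak areas in n-octanol and water.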

HepG2 [12] = test: Induction of apoptosis in human HepG2 cells assessed as necrotic cells at 20 nM incubated for 12 hrs by Annexin V-PE and 7-AAD staining based flow cytometry (reference value: 0.55 %); assay type: functional; procedure, shortened: as §1
HepG2 [13] = test: Induction of apoptosis in human HepG2 cells assessed as early apoptotic cells at 20 nM incubated for 12 hrs by Annexin V-PE and 7-AAD staining based flow cytometry (reference value: 4.52%); assay type: functional; procedure, shortened: as §1
[14] = Toxicity in Balb/c nude mouse xenografted with human HepG2 cells assessed as change in body weight at 5 mg/kg, iv administered every 2 days for 21 days (reference value: 7.8 % ); assay type: organism-based; details: in vivo, 504 h, time 21 day
HepG2 [15] = test: Induction of cell cycle arrest in human HepG2 cells assessed as accumulation in S phase at 10 nM incubated for 24 hrs by propidium iodide staining based flow cytometry (reference value: 26.65%); assay type: functional
[16] = Inhibition of porcine brain tubulin polymerization measured every 60 sec for 60 mins in presence of GTP by fluorescence assay; parameters: species or system Sus scrofa
Procedure, shortened: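 Fluorescence kit assay using 2 mg/mL porcine brain tubulin with 2 mM MgCl₂, 0.5 mM EGTA, 1 mM GTP and 15% glycerol. Compound at various concentrations preincubated 1 min at 37 °C before adding the tubulin mix. Read at ex 355/em 460 nm every 60 s for 60 min. IC50 is the concentration giving 50% inhibition at 60 min; mean ± SD of ≥3 independent experiments.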

HepG2 [17] = test: Antiproliferation activity against human HepG2 cells assessed as cell growth inhibition measured after 72 hrs by MTT assay; assay type: functional; procedure, shortened: as §3
[18] = Antiproliferation activity against human A549/Taxol cells assessed as cell growth inhibition measured after 72 hrs by MTT assay; assay type: functional; procedure, shortened: as §3
HepG2 [19] = test: Induction of apoptosis in human HepG2 cells assessed as live cells at 5 nM incubated for 24 hrs by Annexin V-PE and 7-AAD staining based flow cytometry (reference value: 93.2%); assay type: functional; procedure, shortened: as §1
[20] = Toxicity in Balb/c nude mouse xenografted with human HepG2 cells assessed as change in body weight at 25 mg/kg, po qd administered for 21 days measured at 3 days interval during compound dosing (reference value: - 17.2 % ); assay type: organism-based; details: in vivo, 504 h, time 21 day
Procedure, shortened: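 Nude mice received 200 μL PBS with HepG2 cells (1 × 10⁷ cells/mL) subcutaneously in the right armpit. At 90 mm³ tumour volume, randomized to 5 per group. Dosed 25 mg/kg as a 2.5 mg/mL distilled-water solution, intragastric once daily for 21 days; distilled water as vehicle. Body weight recorded every 3 days; change given as initial vs end weight.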

HepG2 [21] = test: Induction of apoptosis in human HepG2 cells assessed as early apoptotic cells at 10 nM incubated for 24 hrs by Annexin V-PE and 7-AAD staining based flow cytometry (reference value: 4.16 %); assay type: functional; procedure, shortened: as §1
HepG2 [22] = test: Induction of cell cycle arrest in human HepG2 cells assessed as accumulation in G2/M phase at 10 nM incubated for 24 hrs by propidium iodide staining based flow cytometry (reference value: 12.59%); assay type: functional

Question: For CCOc1cccc(Nc2nn(C)c3c2Cc2cc(OCC)c(OCCCN)cc2-3)c1, which Activity (HepG2 [1]) is on record?
Answer: The Activity was 0.43%.

Question: What about the Activity (HepG2 [2]) of the same compound?
Answer: The Activity was 9.75%.

Question: What about the Activity (HepG2 [3]) of the same compound?
Answer: The Activity was “Dose-dependent effect”.

Question: And the Activity (HepG2 [4])?
Answer: Its Activity is 49.56%.

Question: And the inhibition [5]?
Answer: The inhibition was “Dose-dependent effect”.

Question: And the Activity (HepG2 [6])?
Answer: Its Activity is “Active”.

Question: What about the Activity (HepG2 [7]) of the same compound?
Answer: The Activity was “Dose-dependent effect”.

Question: And the Activity (HepG2 [8])?
Answer: The Activity was 0.61%.

Question: And the Activity (HepG2 [9])?
Answer: Its Activity is 6.42%.

Question: What about the Activity (HepG2 [10]) of the same compound?
Answer: The Activity was 8.43%.

Question: What about the GI50 (HCT-116) of the same compound?
Answer: Its GI50 is 2.4 nM.

Question: What about the logD at 10 h [11] of the same compound?
Answer: The logD at 10 h was 1.7.

Question: And the Activity (HepG2 [12])?
Answer: Its Activity is 1.36%.

Question: And the Activity (HepG2 [13])?
Answer: The Activity was 14.5%.

Question: And the Activity [14]?
Answer: Its Activity is 8.4%.

Question: And the Activity (HepG2 [15])?
Answer: The Activity was 26.85%.

Question: And the IC50 [16]?
Answer: The IC50 was 3700 nM.

Question: What about the GI50 (HepG2 [17]) of the same compound?
Answer: Its GI50 is 2.4 nM.

Question: And the GI50 [18]?
Answer: Its GI50 is 14.7 nM.

Question: What about the Activity (HepG2 [19]) of the same compound?
Answer: The Activity was 85.6%.

Question: And the Activity [20]?
Answer: Its Activity is -18.5%.

Question: What about the Activity (HepG2 [21]) of the same compound?
Answer: The Activity was 16.7%.

Question: What about the Activity (HepG2 [22]) of the same compound?
Answer: The Activity was 56.07%.

From ChEMBL document CHEMBL4699650, “SAR Investigation and Discovery of Water-Soluble 1-Methyl-1,4-dihydroindeno[1,2-c]pyrazoles as Potent Tubulin Polymerization Inhibitors” (J Med Chem, 2020)
